Experimental data published in ChEMBL document CHEMBL1122887, “Structure-activity studies on the N-terminal region of growth hormone releasing factor” (1985).

What was measured:
Assay type in all cases: functional
Rattus norvegicus [1] = test: Percent growth hormone releasing activity in anesthetized rat relative to hpGRF (1-29)NH2
Procedure, shortened: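 In pentobarbital-anesthetized male Charles River rats (6–9/group), two subcutaneous analogue doses and GRF(1-29)NH₂ reference doses were given. Plasma GH was measured by radioimmunoassay in jugular blood taken 15 min post-injection. Relative potency with 95% confidence limits came from a four-point assay design by Pugsley's method. Not active means no activity at the doses tested.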

Rattus norvegicus [2] = test: Effect on plasma growth hormone in anesthetized rat at a dose of 1 ug/100 g of body weight
Procedure, shortened: (§1)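 Male Charles River rats (175–350 g) anesthetized with sodium pentobarbital (6 mg/100 g body wt); 30 min later, 6–9 per group received a single subcutaneous 0.5-mL injection of saline, GRF(1-29)NH₂ reference, or one of two analogue doses. Jugular vein blood was drawn 15 min post-injection, and plasma GH was measured by radioimmunoassay, reported as ng/mL ± SE.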

Rattus norvegicus [3] = test: Effect on plasma growth hormone in anesthetized rat at a dose of 0.4 ug/100 g of body weight; procedure, shortened: as §1
Rattus norvegicus [4] = test: Effect on plasma growth hormone in anesthetized rat at a dose of 10 ug/100 g of body weight; procedure, shortened: as §1
Rattus norvegicus [5] = test: Effect on plasma growth hormone in anesthetized rat at a dose of 4 ug/100 g of body weight; procedure, shortened: as §1
Rattus norvegicus [6] = test: Effect on plasma growth hormone in anesthetized rat at a dose of 20 ug/100 g of body weight; procedure, shortened: as §1
Rattus norvegicus [7] = test: Effect on plasma growth hormone in anesthetized rat at a dose of 125 ug/100 g of body weight; procedure, shortened: as §1
Rattus norvegicus [8] = test: Effect on plasma growth hormone in anesthetized rat at a dose of 50 ug/100 g of body weight; procedure, shortened: as §1
Rattus norvegicus [9] = test: Effect on plasma growth hormone in anesthetized rat at a dose of 0.62 ug/100 g of body weight; procedure, shortened: as §1
Rattus norvegicus [10] = test: Effect on plasma growth hormone in anesthetized rat at a dose of 0.25 ug/100 g of body weight; procedure, shortened: as §1
Rattus norvegicus [11] = test: Effect on plasma growth hormone in anesthetized rat at a dose of 1.2 ug/100 g of body weight; procedure, shortened: as §1
Rattus norvegicus [12] = test: Effect on plasma growth hormone in anesthetized rat at a dose of 3 ug/100 g of body weight; procedure, shortened: as §1
Rattus norvegicus [13] = test: Effect on plasma growth hormone in anesthetized rat at a dose of 16 ug/100 g of body weight; procedure, shortened: as §1
Rattus norvegicus [14] = test: Effect on plasma growth hormone in anesthetized rat at a dose of 32 ug/100 g of body weight; procedure, shortened: as §1

SMILES: CC[C@H](C)[C@H](NC(=O)[C@H](C)NC(=O)[C@H](CC(=O)O)NC(=O)[C@@H](C)NC(=O)[C@H](Cc1ccc(O)cc1)NC(C)=O)C(=O)N[C@@H](Cc1ccccc1)C(=O)N[C@H](C(=O)N[C@@H](CC(N)=O)C(=O)N[C@@H](CO)C(=O)N[C@@H](Cc1ccc(O)cc1)C(=O)N[C@@H](CCCN=C(N)N)C(=O)N[C@@H](CCCCN)C(=O)N[C@H](C(=O)N[C@@H](CC(C)C)C(=O)NCC(=O)N[C@@H](CCC(N)=O)C(=O)N[C@@H](CC(C)C)C(=O)N[C@@H](CO)C(=O)N[C@@H](C)C(=O)N[C@@H](CCCN=C(N)N)C(=O)N[C@@H](CCCCN)C(=O)N[C@@H](CC(C)C)C(=O)N[C@@H](CC(C)C)C(=O)N[C@@H](CCC(N)=O)C(=O)N[C@@H](CC(=O)O)C(=O)N[C@H](C(=O)N[C@@H](CCSC)C(=O)N[C@@H](CO)C(=O)N[C@@H](CCCN=C(N)N)C(N)=O)[C@@H](C)CC)C(C)C)[C@@H](C)O
- Activity (Rattus norvegicus [1]): 2558%
- Activity (Rattus norvegicus [2]): 2496 ng/mL
- Activity (Rattus norvegicus [3]): 1300 ng/mL

SMILES: CC[C@H](C)[C@H](NC(=O)[C@H](C)NC(=O)[C@H](CC(=O)O)NC(=O)[C@H](C)NC(=O)[C@@H](N)Cc1ccc(O)cc1)C(=O)N[C@@H](Cc1ccccc1)C(=O)N[C@H](C(=O)N[C@H](CC(N)=O)C(=O)N[C@@H](CO)C(=O)N[C@@H](Cc1ccc(O)cc1)C(=O)N[C@@H](CCCN=C(N)N)C(=O)N[C@@H](CCCCN)C(=O)N[C@H](C(=O)N[C@@H](CC(C)C)C(=O)NCC(=O)N[C@@H](CCC(N)=O)C(=O)N[C@@H](CC(C)C)C(=O)N[C@@H](CO)C(=O)N[C@@H](C)C(=O)N[C@@H](CCCN=C(N)N)C(=O)N[C@@H](CCCCN)C(=O)N[C@@H](CC(C)C)C(=O)N[C@@H](CC(C)C)C(=O)N[C@@H](CCC(N)=O)C(=O)N[C@@H](CC(=O)O)C(=O)N[C@H](C(=O)N[C@@H](CCSC)C(=O)N[C@@H](CO)C(=O)N[C@@H](CCCN=C(N)N)C(N)=O)[C@@H](C)CC)C(C)C)[C@@H](C)O
- Activity (Rattus norvegicus [1]): 221%
- Activity (Rattus norvegicus [4]): 2397 ng/mL
- Activity (Rattus norvegicus [5]): 1296 ng/mL

SMILES: CC[C@H](C)[C@H](NC(=O)[C@H](C)NC(=O)[C@H](CC(=O)O)NC(=O)[C@H](C)NC(=O)[C@@H](N)Cc1ccc(O)cc1)C(=O)N[C@@H](Cc1ccccc1)C(=O)N[C@H](C(=O)N[C@@H](CC(N)=O)C(=O)N[C@@H](CO)C(=O)N[C@@H](Cc1ccc(O)cc1)C(=O)N[C@@H](CCCN=C(N)N)C(=O)N[C@@H](CCCCN)C(=O)N[C@H](C(=O)N[C@@H](CC(C)C)C(=O)NCC(=O)N[C@@H](CCC(N)=O)C(=O)N[C@@H](CC(C)C)C(=O)N[C@@H](CO)C(=O)N[C@@H](C)C(=O)N[C@@H](CCCN=C(N)N)C(=O)N[C@@H](CCCCN)C(=O)N[C@@H](CC(C)C)C(=O)N[C@@H](CC(C)C)C(=O)N[C@@H](CCC(N)=O)C(=O)N[C@@H](CC(=O)O)C(=O)N[C@H](C(=O)N[C@@H](CCSC)C(=O)N[C@@H](CO)C(=O)N[C@@H](CCCN=C(N)N)C(N)=O)[C@@H](C)CC)C(C)C)[C@@H](C)O
- Activity (Rattus norvegicus [6]): 1781 ng/mL

SMILES: CC[C@H](C)[C@H](NC(=O)[C@H](C)NC(=O)[C@H](CC(=O)O)NC(=O)[C@@H](C)NC(=O)[C@@H](Cc1ccc(O)cc1)NC(C)=O)C(=O)N[C@@H](Cc1ccccc1)C(=O)N[C@H](C(=O)N[C@@H](CC(N)=O)C(=O)N[C@@H](CO)C(=O)N[C@@H](Cc1ccc(O)cc1)C(=O)N[C@@H](CCCN=C(N)N)C(=O)N[C@@H](CCCCN)C(=O)N[C@H](C(=O)N[C@@H](CC(C)C)C(=O)NCC(=O)N[C@@H](CCC(N)=O)C(=O)N[C@@H](CC(C)C)C(=O)N[C@@H](CO)C(=O)N[C@@H](C)C(=O)N[C@@H](CCCN=C(N)N)C(=O)N[C@@H](CCCCN)C(=O)N[C@@H](CC(C)C)C(=O)N[C@@H](CC(C)C)C(=O)N[C@@H](CCC(N)=O)C(=O)N[C@@H](CC(=O)O)C(=O)N[C@H](C(=O)N[C@@H](CCSC)C(=O)N[C@@H](CO)C(=O)N[C@@H](CCCN=C(N)N)C(N)=O)[C@@H](C)CC)C(C)C)[C@@H](C)O (stereo in doubt; 5)
- Activity (Rattus norvegicus [1]): <5%
- Activity (Rattus norvegicus [7]): 670 ng/mL
- Activity (Rattus norvegicus [8]): 435 ng/mL

SMILES: CC[C@H](C)[C@H](NC(=O)[C@H](C)NC(=O)[C@H](CC(=O)O)NC(=O)[C@@H](C)NC(=O)[C@@H](Cc1ccc(O)cc1)NC(C)=O)C(=O)N[C@@H](Cc1ccccc1)C(=O)N[C@H](C(=O)N[C@@H](CC(N)=O)C(=O)N[C@@H](CO)C(=O)N[C@@H](Cc1ccc(O)cc1)C(=O)N[C@@H](CCCN=C(N)N)C(=O)N[C@@H](CCCCN)C(=O)N[C@H](C(=O)N[C@@H](CC(C)C)C(=O)NCC(=O)N[C@@H](CCC(N)=O)C(=O)N[C@@H](CC(C)C)C(=O)N[C@@H](CO)C(=O)N[C@@H](C)C(=O)N[C@@H](CCCN=C(N)N)C(=O)N[C@@H](CCCCN)C(=O)N[C@@H](CC(C)C)C(=O)N[C@@H](CC(C)C)C(=O)N[C@@H](CCC(N)=O)C(=O)N[C@@H](CC(=O)O)C(=O)N[C@H](C(=O)N[C@@H](CCSC)C(=O)N[C@@H](CO)C(=O)N[C@@H](CCCN=C(N)N)C(N)=O)[C@@H](C)CC)C(C)C)[C@@H](C)O (stereo in doubt; 12)
- Activity (Rattus norvegicus [9]): 2386 ng/mL
- Activity (Rattus norvegicus [1]): 3817%
- Activity (Rattus norvegicus [10]): 1235 ng/mL

SMILES: CC[C@H](C)[C@H](NC(=O)[C@H](C)NC(=O)[C@H](CC(=O)O)NC(=O)[C@@H](C)NC(=O)[C@@H](Cc1ccc(O)cc1)NC(C)=O)C(=O)N[C@@H](Cc1ccccc1)C(=O)N[C@H](C(=O)N[C@@H](CC(N)=O)C(=O)N[C@@H](CO)C(=O)N[C@@H](Cc1ccc(O)cc1)C(=O)N[C@@H](CCCN=C(N)N)C(=O)N[C@@H](CCCCN)C(=O)N[C@H](C(=O)N[C@@H](CC(C)C)C(=O)NCC(=O)N[C@@H](CCC(N)=O)C(=O)N[C@@H](CC(C)C)C(=O)N[C@@H](CO)C(=O)N[C@@H](C)C(=O)N[C@@H](CCCN=C(N)N)C(=O)N[C@@H](CCCCN)C(=O)N[C@@H](CC(C)C)C(=O)N[C@@H](CC(C)C)C(=O)N[C@@H](CCC(N)=O)C(=O)N[C@@H](CC(=O)O)C(=O)N[C@H](C(=O)N[C@@H](CCSC)C(=O)N[C@@H](CO)C(=O)N[C@@H](CCCN=C(N)N)C(N)=O)[C@@H](C)CC)C(C)C)[C@@H](C)O (stereo in doubt; 13)
- Activity (Rattus norvegicus [1]): 1297%
- Activity (Rattus norvegicus [11]): 1329 ng/mL
- Activity (Rattus norvegicus [12]): 3504 ng/mL

SMILES: CC[C@H](C)[C@H](NC(=O)[C@H](C)NC(=O)[C@H](CC(=O)O)NC(=O)[C@@H](C)NC(=O)[C@@H](Cc1ccc(O)cc1)NC(C)=O)C(=O)N[C@@H](Cc1ccccc1)C(=O)N[C@H](C(=O)N[C@@H](CC(N)=O)C(=O)N[C@@H](CO)C(=O)N[C@@H](Cc1ccc(O)cc1)C(=O)N[C@@H](CCCN=C(N)N)C(=O)N[C@@H](CCCCN)C(=O)N[C@H](C(=O)N[C@@H](CC(C)C)C(=O)NCC(=O)N[C@@H](CCC(N)=O)C(=O)N[C@@H](CC(C)C)C(=O)N[C@@H](CO)C(=O)N[C@@H](C)C(=O)N[C@@H](CCCN=C(N)N)C(=O)N[C@@H](CCCCN)C(=O)N[C@@H](CC(C)C)C(=O)N[C@@H](CC(C)C)C(=O)N[C@@H](CCC(N)=O)C(=O)N[C@@H](CC(=O)O)C(=O)N[C@H](C(=O)N[C@@H](CCSC)C(=O)N[C@@H](CO)C(=O)N[C@@H](CCCN=C(N)N)C(N)=O)[C@@H](C)CC)C(C)C)[C@@H](C)O (stereo in doubt; 19)
- Activity (Rattus norvegicus [13]): 504 ng/mL
- Activity (Rattus norvegicus [14]): 2378 ng/mL
- Activity (Rattus norvegicus [1]): 52%
